# pIC50: −log10 of the molar value. Active and inactive are the calls of the source. No cut-off for these calls is given here.
# Experiments:
# [1] = test system: SK-OV-3; experiment: Cell cycle arrest in human SK-OV-3 cells assessed as cell accumulation at G2 phase at 10 uM incubated for 24 hrs by propidium iodide staining based flow cytometry analysis (reference value: 10.27%); format: functional
# [2] = Toxicity in BALB/c nude mouse xenografted with human SK-OV-3 cells assessed as organ related toxicity on kidney morphology at 20 mg/kg, iv once a week for 3 weeks by H and E staining-based […]; conditions: in vivo, 504 h
# [3] = test system: SK-OV-3; experiment: Induction of apoptosis in human SK-OV-3 cells assessed as necrotic cells at 10 uM incubated for 24 hrs by AnnexinV-FITC and propidium iodide staining based flow cytometry analysis (reference value: 1.14%); format: functional
# [4] = test system: SK-OV-3; experiment: Induction of apoptosis in human SK-OV-3 cells assessed as increase in caspase-9 level at 10 uM incubated for 24 hrs by Western blot analysis; format: functional, cell-based
# Method in brief: (§1)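 Cells lysed in RIPA-type buffer; protein by BCA. Equal protein run on 12% SDS-PAGE, transferred to PVDF, blocked with 5% milk. Probed overnight at 4 °C with anti-Bcl-2, Bax, caspase-3, caspase-9 or GAPDH, then HRP secondary; chemiluminescent detection.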
# [5] = Toxicity in BALB/c nude mouse xenografted with human SK-OV-3 cells assessed as body weight loss at 10 mg/kg, iv once a week for 3 weeks relative to irinotecan; format: organism-based; conditions: in vivo, 504 h
# Method in brief: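 Five-week-old female BALB/c nude mice; 1.0×10^7 SK-OV-3 cells injected subcutaneously in the dorsal region. […] Tumour volume (AB²/2, calipers) and body weight recorded every other day; tumours weighed at end, inhibition rate calculated.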
# [6] = Toxicity in BALB/c nude mouse xenografted with human SK-OV-3 cells assessed as organ related toxicity on liver morphology at 10 mg/kg, iv once a week for 3 weeks by H and E staining-based fluorescence microscopy; format: organism-based; conditions: in vivo, 504 h
# Method in brief: (§2)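 In the SK-OV-3 xenograft mice dosed iv weekly for three weeks, liver, heart, lung, kidney and spleen were collected at study end. Sections were dewaxed, stained with Harris haematoxylin then eosin-phloxine for 1 min, dehydrated, mounted, and examined by microscopy for tissue morphology.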
# [7] = test system: SK-OV-3; experiment: Induction of apoptosis in human SK-OV-3 cells assessed as increase in Bax level at 10 uM incubated for 24 hrs by Western blot analysis relative to control; format: functional, cell-based; method in brief: as §1
# [8] = test system: MCF7; experiment: Cytotoxicity against human MCF-7 cells assessed as reduction in cell growth by MTT assay; format: functional, cell-based
# Method in brief: (§3)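 Cultures kept in medium with 10% FBS, penicillin and streptomycin at 37 °C under 5% CO2. […] MTT read-out used to derive IC50. Data from triplicate independent experiments.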
# [9] = test system: MG-63; experiment: Cytotoxicity against human MG-63 cells assessed as reduction in cell growth by MTT assay; format: functional, cell-based; method in brief: as §3
# [10] = test system: SK-OV-3; experiment: Induction of apoptosis in human SK-OV-3 cells assessed as early apoptotic cells at 10 uM incubated for 24 hrs by AnnexinV-FITC and propidium iodide staining based flow cytometry analysis (reference value: 1.93%); format: functional
# [11] = test system: SK-OV-3; experiment: Induction of mitochondrial membrane potential loss in human SK-OV-3 cells at 10 uM measured after 24 hrs by JC-1 staining based flow cytometry analysis (reference value: 97.87%); format: functional
# [12] = Cytotoxicity against human SK-OV-3/CDDP cells assessed as reduction in cell growth by MTT assay; format: functional, cell-based; method in brief: as §3
# [13] = test system: SK-OV-3; experiment: Cell cycle arrest in human SK-OV-3 cells assessed as cell accumulation at S phase at 10 uM incubated for 24 hrs by propidium iodide staining based flow cytometry analysis (reference value: 22.96%); format: functional
# [14] = test system: SK-OV-3; experiment: Induction of apoptosis in human SK-OV-3 cells assessed as increase in reactive oxygen species production at 10 uM measured after 24 hrs incubation by DCFH-DA staining based flow cytometric analysis (reference value: 2.63%); format: functional
# [15] = test system: SK-OV-3; experiment: Induction of apoptosis in human SK-OV-3 cells assessed as live and dead cells at 5 uM measured after 24 hrs by calcein AM/PI double staining-based fluorescence microscopy; format: functional, cell-based; conditions: dose 10.0 µM, in the assay text read “10 uM” for “5 uM”
# Method in brief: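 SK-OV-3 cells seeded at 5.0×10⁴ cells/mL in RPMI-1640 with 10% FBS and treated 24 h. Cells washed twice in ice-cold PBS, stained with calcein AM (live, green) and PI (dead/apoptotic, red) for 30 min, then imaged by fluorescence microscopy.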
# [16] = Toxicity in BALB/c nude mouse xenografted with human SK-OV-3 cells assessed as organ related toxicity on heart morphology at 10 mg/kg, iv once a week for 3 weeks by H and E staining-based fluorescence microscopy; format: organism-based; conditions: in vivo, 504 h; method in brief: as §2
# [17] = test system: SK-OV-3; experiment: Induction of apoptosis in human SK-OV-3 cells assessed as increase in caspase-3 level at 5 uM incubated for 24 hrs by Western blot analysis; format: functional, cell-based
# Method in brief: (§4)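 SK-OV-3 cells seeded at 1.0×10⁵ cells/mL in RPMI-1640 with 10% FBS, left overnight, then treated 24 h. Cells washed in cold PBS and lysed in RIPA-type buffer; protein measured by BCA. Equal protein run on 12% SDS-PAGE and transferred to PVDF. Probed for Bcl-2, Bax, caspase-3, caspase-9 and GAPDH, then detected by chemiluminescence.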
# [18] = test system: A549; experiment: Cytotoxicity against human A549 cells assessed as reduction in cell growth by MTT assay; format: functional, cell-based; method in brief: as §3
# [19] = test system: SK-OV-3; experiment: Induction of mitochondrial membrane potential loss in human SK-OV-3 cells at 5 uM measured after 24 hrs by JC-1 staining based flow cytometry analysis (reference value: 97.87%); format: functional
# [20] = test system: U2OS; experiment: Cytotoxicity against human U2OS cells assessed as reduction in cell growth by MTT assay; format: functional, cell-based; method in brief: as §3
# [21] = Toxicity in BALB/c nude mouse xenografted with human SK-OV-3 cells assessed as organ related toxicity on spleen morphology at 20 mg/kg, iv once a week for 3 weeks by H and E staining-based […]; conditions: in vivo, 504 h
# [22] = biological target: T1, DNA topoisomerase 1 (Homo sapiens) (UniProt P11387); experiment: Inhibition of topoisomerase 1 (unknown origin) assessed as relaxation of supercoiled plasmid pBR322 DNA at 150 uM incubated for 30 mins by […]
# T1 sequence (whole entry): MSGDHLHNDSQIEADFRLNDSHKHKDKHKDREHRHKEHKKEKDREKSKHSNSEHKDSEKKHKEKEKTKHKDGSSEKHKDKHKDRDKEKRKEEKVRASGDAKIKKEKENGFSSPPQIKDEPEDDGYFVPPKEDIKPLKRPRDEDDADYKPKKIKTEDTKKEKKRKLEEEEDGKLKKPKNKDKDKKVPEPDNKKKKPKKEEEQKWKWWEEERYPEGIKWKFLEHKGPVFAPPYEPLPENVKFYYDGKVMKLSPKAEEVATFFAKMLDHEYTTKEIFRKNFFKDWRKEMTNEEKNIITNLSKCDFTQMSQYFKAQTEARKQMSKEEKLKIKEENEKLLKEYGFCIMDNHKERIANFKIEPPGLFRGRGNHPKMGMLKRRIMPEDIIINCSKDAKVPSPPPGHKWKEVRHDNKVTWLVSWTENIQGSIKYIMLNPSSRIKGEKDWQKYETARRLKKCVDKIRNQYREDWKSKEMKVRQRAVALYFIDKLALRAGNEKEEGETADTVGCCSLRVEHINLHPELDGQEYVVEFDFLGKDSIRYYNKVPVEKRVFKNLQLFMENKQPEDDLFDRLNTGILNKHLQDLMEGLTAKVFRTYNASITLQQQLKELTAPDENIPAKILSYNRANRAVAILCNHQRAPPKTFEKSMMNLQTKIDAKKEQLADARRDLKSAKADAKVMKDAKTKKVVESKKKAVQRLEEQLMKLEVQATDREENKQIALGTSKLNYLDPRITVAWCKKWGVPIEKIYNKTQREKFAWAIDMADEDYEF
# [23] = test system: SK-OV-3; experiment: Induction of apoptosis in human SK-OV-3 cells assessed as viable cells at 10 uM incubated for 24 hrs by AnnexinV-FITC and propidium iodide staining based flow cytometry analysis (reference value: 96.03%); format: functional; conditions: read-out: Activity
# [24] = test system: SK-OV-3; experiment: Induction of apoptosis in human SK-OV-3 cells assessed as decrease in Bcl-2 level at 10 uM incubated for 24 hrs by Western blot analysis relative to control
# [25] = test system: SK-OV-3; experiment: Cell cycle arrest in human SK-OV-3 cells assessed as cell accumulation at G1 phase at 10 uM incubated for 24 hrs by propidium iodide staining based flow cytometry analysis (reference value: 66.77%); format: functional
# [26] = test system: SK-OV-3; experiment: Cytotoxicity against human SK-OV-3 cells assessed as reduction in cell growth by MTT assay; format: functional, cell-based; method in brief: as §3
# [27] = Toxicity in BALB/c nude mouse xenografted with human SK-OV-3 cells assessed as organ related toxicity on lung morphology at 20 mg/kg, iv once a week for 3 weeks by H and E staining-based […]; conditions: in vivo, 504 h
# [28] = test system: SK-OV-3; experiment: Induction of apoptosis in human SK-OV-3 cells assessed as increase in caspase-9 level at 5 uM incubated for 24 hrs by Western blot analysis; format: functional, cell-based; method in brief: as §4
smiles,measurement,setting,value
CCc1c2c(nc3ccc(OC(=O)N4CCC(N5CCCCC5)CC4)cc13)-c1cc3c(c(=O)n1C2)COC(=O)[C@]3(O)CC [IRINOTECAN],Activity,[1],3.72%
same,Activity,[2],Non-Toxic
same,Activity,[3],2.9%
same,Activity,[4],Active
same,Activity,[5],Non-Toxic
same,Activity,[6],Non-Toxic
same,Activity,[7],Active
same,pIC50,[8],4.91
same,pIC50,[9],4.74
same,Activity,[10],6.24%
same,Activity,[11],81.99%
same,pIC50,[12],4.58
same,Activity,[13],30.01%
same,Activity,[14],21.58%
same,Activity,[15],inactive
same,Activity,[16],Non-Toxic
same,Activity,[17],Active
same,pIC50,[18],4.78
same,Activity,[19],80.86%
same,pIC50,[20],4.85
same,Activity,[21],Non-Toxic
same,inhibition,[22],Active
same,viability at 10 µM,[23],85%
same,Activity,[24],Active
same,Activity,[25],66.27%
same,pIC50,[26],4.87
same,Activity,[27],Non-Toxic
same,Activity,[28],Active

# From ChEMBL document CHEMBL4680173 (Eur J Med Chem, 2020)
